Experimental data pooled from the literature.
Each line is one published result; the experiments were not run side by side.
Target: TGF-beta receptor type-1 (TGFBR1, Homo sapiens, UniProt P36897)
Residues used in one study (P36897 34-503): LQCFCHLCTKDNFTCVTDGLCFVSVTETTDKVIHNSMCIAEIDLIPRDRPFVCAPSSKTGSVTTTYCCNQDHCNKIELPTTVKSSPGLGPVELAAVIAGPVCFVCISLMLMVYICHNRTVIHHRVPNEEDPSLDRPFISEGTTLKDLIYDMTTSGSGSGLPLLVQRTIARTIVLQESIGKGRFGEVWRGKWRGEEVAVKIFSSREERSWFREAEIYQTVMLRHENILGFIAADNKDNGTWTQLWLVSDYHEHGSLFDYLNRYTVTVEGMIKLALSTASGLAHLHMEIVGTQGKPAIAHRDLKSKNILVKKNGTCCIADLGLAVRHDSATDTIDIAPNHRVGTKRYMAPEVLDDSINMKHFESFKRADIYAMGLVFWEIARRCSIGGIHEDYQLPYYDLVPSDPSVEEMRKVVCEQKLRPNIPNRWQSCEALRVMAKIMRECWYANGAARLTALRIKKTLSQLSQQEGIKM

| SMILES | observed | technique | tested at | remaining binding [%] |
| --- | --- | --- | --- | --- |
| C[C@@H]1CCN(c2nccc(-c3cnn4ncccc34)n2)C1 | binding |  | 1 µM | 98 |
| COc1cnc(Nc2cccc(S(N)(=O)=O)c2)nc1N1CCN(c2ccccc2)C(=O)C1 | binding | competition with immobilised ligand | 1 µM | 100 |
| COc1ccc2c(c1)O[C@H](c1ccc(OC)c(OC)c1)C[C@@H]2NC(=O)C1(c2ccc3c(c2)OC(F)(F)O3)CC1 | cell-free assay | competition with immobilised ligand | 1 µM | 100 |
| Cc1cnc(Nc2ccc(C(=O)N3CCC(N4CCCC4)CC3)cc2)nc1-c1cc2ccccc2s1 | binding | competition with immobilised ligand | 1 µM | 48 |
| CN([C@@H]1CCc2c(CC(=O)O)c3ccccc3n2C1)S(=O)(=O)c1ccc(F)cc1 | cell-free assay | competition with immobilised ligand | 1 µM | 100 |
| c1cnn2ncc(-c3ccnc(N4CCC45COC5)n3)c2c1 | binding |  | 1 µM | 78 |
| C[C@@H]1CN(c2ccc3ncc(-c4ccc5[nH]nc(C6CC6)c5c4)n3n2)C[C@H](C)O1 | binding | competition with immobilised ligand | 0.5 µM | 100 |
| COc1ncc2cc3ccccc3nc2c1C#N | cell-free assay | competition with immobilised ligand | 5 µM | 92 |
| O=C(Nc1cccnn1)N1CCC(=Cc2cccc(Oc3ccc(C(F)(F)F)cn3)c2)CC1 | cell-free assay | competition with immobilised ligand | 1 µM | 61 |
| N[C@@H]1CCN(c2nccc(-c3cnn4ncccc34)n2)C1 | binding |  | 1 µM | 92 |
| O=S(=O)(NC1CCC(c2cc(F)ccc2F)(S(=O)(=O)c2ccc(Cl)cc2)CC1)C(F)(F)F (centres unmarked) | cell-free assay | competition with immobilised ligand | 1 µM | 100 |
| FC(F)(F)Oc1cccc(-c2cnc3ccc(-c4ccncc4)nn23)c1 | cell-free assay | competition with immobilised ligand | 5 µM | 83 |
| FC(F)(F)c1ccc2c(c1)nc(-c1cccnc1)n2C1CC1 | cell-free assay | competition with immobilised ligand | 1 µM | 78 |
| O=C(Nc1c[nH]nc1C(=O)NC1CCNCC1)c1cc(F)cc(F)c1 | binding | competition with immobilised ligand | 1 µM | 100 |
| N#Cc1ccccc1CSc1nnc2c(n1)[nH]c1ccccc12 | binding | competition with immobilised ligand | 10 µM | 100 |
| Cc1cnn2ncc(-c3ccnc(N(C)C)n3)c2c1 | binding |  | 1 µM | 100 |
| O=C(c1ccc(Nc2nccc(-c3cc4ccccc4s3)n2)cc1)N1CCC(N2CCCC2)CC1 | binding | competition with immobilised ligand | 1 µM | 91 |
